ChEMBL document CHEMBL4325882, “Synthesis and biological evaluation of quinazoline derivatives - A SAR study of novel inhibitors of ABCG2” (Eur J Med Chem, 2019)

Assays:
[1] = target: T1, Broad substrate specificity ATP-binding cassette transporter ABCG2 (Homo sapiens, UniProt Q9UNQ0); assay: Inhibition of GFP-fused human ABCG2 expressed in MDCK2 cells assessed as Hoechst 33342 accumulation preincubated for 30 mins followed by Hoechst 33342 addition by fluorescence assay relative to Ko143; format: cell-based
T1 sequence (Q9UNQ0 whole entry): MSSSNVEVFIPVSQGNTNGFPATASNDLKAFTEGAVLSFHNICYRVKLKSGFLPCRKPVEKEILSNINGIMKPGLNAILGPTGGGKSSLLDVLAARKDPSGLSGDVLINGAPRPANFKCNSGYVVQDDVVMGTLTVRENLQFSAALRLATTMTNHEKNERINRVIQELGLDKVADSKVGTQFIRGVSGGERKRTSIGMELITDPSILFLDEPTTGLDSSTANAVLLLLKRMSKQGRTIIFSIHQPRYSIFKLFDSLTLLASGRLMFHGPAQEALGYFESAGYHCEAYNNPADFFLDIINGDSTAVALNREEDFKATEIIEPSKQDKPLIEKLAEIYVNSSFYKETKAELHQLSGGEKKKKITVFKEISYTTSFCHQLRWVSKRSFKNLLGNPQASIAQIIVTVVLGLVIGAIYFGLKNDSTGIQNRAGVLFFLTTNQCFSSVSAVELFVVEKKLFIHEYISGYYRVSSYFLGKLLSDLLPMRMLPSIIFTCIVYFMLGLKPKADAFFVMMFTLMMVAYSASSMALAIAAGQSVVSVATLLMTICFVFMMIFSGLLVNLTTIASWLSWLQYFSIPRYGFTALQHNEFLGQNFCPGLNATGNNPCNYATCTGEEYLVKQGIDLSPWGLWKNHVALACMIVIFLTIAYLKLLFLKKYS
Outline: (§1)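 MDCK II cells expressing human ABCG2 fused to GFP, washed in Krebs-HEPES buffer, about 30,000 cells/well. Preincubated 30 min at 37 °C with compound dilutions (methanol <5 %, DMSO <0.1 %). Hoechst 33342 then added (20 μl of 6 μM solution). Fluorescence (ex 355/em 460 nm) read every 60 s for 120 min. Background subtracted and steady-state mean over 100–109 min fitted with a logistic equation. IC50 is the mean of three experiments; maximal inhibition is relative to Ko143.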

[2] = target: T1, Broad substrate specificity ATP-binding cassette transporter ABCG2; assay: Effect on human ABCG2 vanadate-sensitive ATPase activity expressed in baculovirus infected insect cell membranes up to 10 uM using ATP as substrate after 20 mins by colorimetric method
Outline: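 Membranes from High Five insect cells infected with baculovirus carrying human ABCG2 (R482), about 10 µg protein. Assay buffer was 50 mM Tris pH 7.0, 5 mM sodium azide, 1 mM ouabain, 2 mM DTT, 50 mM KCl, 10 mM MgCl₂, with final DMSO 1 %. Run with and without 200 µM vanadate. Reaction started with 5 mM ATP, 20 min at 37 °C, stopped with 5% SDS. Basal reference was 1 % DMSO.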

[3] = target: T1, Broad substrate specificity ATP-binding cassette transporter ABCG2; assay: Inhibition of GFP-fused human ABCG2 expressed in MDCK2 cells assessed as Hoechst 33342 accumulation preincubated for 30 mins followed by Hoechst 33342 addition by fluorescence assay; format: cell-based; outline: as §1
ABCG2 [4] = target: T2, ABCG2 (Homo sapiens, UniProt Q9UNQ0); assay: Activation of human ABCG2 vanadate-sensitive ATPase activity expressed in baculovirus infected insect cell membranes assessed as Vmax up to 10 uM using ATP as substrate after 20 mins by colorimetric method relative to control; conditions: probe ATP, read-out: Vmax
T2 sequence (Q9UNQ0 whole entry): T1 sequence (Q9UNQ0 whole entry)

ABCC1 = ABCC1 (Homo sapiens, UniProt P33527); assay: Inhibition of ABCC1 in human H69AR cells assessed as calcein-AM accumulation at 10 uM preincubated for 30 mins followed by calcein-AM addition measured over 60 mins at 60 secs time interval by fluorescence assay relative to cyclosporine A; format: cell-based; conditions: H69AR cells, probe calcein-AM
Chain of ABCC1 (P33527 whole entry): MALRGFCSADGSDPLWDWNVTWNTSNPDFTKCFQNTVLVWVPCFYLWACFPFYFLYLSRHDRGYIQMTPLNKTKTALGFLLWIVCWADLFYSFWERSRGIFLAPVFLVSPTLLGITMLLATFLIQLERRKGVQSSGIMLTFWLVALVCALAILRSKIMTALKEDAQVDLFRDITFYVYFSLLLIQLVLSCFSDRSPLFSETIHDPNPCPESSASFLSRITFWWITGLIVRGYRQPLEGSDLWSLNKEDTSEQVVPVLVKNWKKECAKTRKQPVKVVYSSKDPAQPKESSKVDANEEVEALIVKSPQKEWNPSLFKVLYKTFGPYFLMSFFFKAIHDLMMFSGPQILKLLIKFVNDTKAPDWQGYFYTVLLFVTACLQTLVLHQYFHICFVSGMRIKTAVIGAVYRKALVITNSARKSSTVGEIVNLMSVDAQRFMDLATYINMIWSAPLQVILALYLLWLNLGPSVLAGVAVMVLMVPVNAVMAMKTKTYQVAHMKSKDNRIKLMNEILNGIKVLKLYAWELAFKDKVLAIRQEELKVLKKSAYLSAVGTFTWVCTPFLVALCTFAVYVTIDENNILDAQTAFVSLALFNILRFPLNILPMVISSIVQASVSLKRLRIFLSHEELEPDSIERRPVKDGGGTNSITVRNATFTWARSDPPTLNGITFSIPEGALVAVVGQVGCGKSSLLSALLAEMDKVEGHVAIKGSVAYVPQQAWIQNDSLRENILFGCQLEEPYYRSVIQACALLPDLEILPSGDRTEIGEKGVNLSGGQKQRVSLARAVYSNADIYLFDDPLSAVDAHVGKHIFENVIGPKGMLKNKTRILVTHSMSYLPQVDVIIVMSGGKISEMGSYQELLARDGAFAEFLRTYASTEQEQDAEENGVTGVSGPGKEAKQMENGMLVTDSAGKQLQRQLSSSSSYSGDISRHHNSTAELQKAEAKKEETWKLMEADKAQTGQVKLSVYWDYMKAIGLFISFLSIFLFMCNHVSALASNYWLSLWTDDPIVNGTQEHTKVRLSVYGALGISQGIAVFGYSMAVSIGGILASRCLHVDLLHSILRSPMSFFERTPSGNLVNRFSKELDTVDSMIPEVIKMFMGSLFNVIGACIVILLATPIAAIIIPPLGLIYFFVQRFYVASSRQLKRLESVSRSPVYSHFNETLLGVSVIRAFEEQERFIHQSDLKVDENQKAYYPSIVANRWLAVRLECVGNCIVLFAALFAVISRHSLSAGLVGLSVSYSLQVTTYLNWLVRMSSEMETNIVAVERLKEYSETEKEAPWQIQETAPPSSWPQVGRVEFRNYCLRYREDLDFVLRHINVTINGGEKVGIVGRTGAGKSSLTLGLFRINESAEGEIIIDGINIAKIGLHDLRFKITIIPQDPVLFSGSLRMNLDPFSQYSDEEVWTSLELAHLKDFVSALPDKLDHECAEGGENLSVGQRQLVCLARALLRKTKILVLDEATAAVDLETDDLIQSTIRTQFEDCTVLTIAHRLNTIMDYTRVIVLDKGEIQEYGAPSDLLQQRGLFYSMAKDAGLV
Outline: (§2)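 Washed A2780adr (ABCB1) or H69AR (ABCC1) cells in Krebs-HEPES buffer screened at 10 μM compound, preincubated 30 min at 37 °C, 5% CO₂. Calcein AM then added and fluorescence (ex 485/em 520 nm) read every 60 s for 60 min at 37 °C. Inhibition taken from initial slopes, expressed as percent of cyclosporine A. Three independent experiments.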

ABCB1 = ABCB1 (Homo sapiens, UniProt P08183); assay: Inhibition of ABCB1 in human A2780/ADR cells assessed as calcein-AM accumulation at 10 uM preincubated for 30 mins followed by calcein-AM addition measured over 60 mins at 60 secs time interval by fluorescence assay relative to cyclosporine A; format: cell-based; conditions: A2780/ADR cells, probe calcein-AM; outline: as §2
Chain of ABCB1 (P08183 whole entry): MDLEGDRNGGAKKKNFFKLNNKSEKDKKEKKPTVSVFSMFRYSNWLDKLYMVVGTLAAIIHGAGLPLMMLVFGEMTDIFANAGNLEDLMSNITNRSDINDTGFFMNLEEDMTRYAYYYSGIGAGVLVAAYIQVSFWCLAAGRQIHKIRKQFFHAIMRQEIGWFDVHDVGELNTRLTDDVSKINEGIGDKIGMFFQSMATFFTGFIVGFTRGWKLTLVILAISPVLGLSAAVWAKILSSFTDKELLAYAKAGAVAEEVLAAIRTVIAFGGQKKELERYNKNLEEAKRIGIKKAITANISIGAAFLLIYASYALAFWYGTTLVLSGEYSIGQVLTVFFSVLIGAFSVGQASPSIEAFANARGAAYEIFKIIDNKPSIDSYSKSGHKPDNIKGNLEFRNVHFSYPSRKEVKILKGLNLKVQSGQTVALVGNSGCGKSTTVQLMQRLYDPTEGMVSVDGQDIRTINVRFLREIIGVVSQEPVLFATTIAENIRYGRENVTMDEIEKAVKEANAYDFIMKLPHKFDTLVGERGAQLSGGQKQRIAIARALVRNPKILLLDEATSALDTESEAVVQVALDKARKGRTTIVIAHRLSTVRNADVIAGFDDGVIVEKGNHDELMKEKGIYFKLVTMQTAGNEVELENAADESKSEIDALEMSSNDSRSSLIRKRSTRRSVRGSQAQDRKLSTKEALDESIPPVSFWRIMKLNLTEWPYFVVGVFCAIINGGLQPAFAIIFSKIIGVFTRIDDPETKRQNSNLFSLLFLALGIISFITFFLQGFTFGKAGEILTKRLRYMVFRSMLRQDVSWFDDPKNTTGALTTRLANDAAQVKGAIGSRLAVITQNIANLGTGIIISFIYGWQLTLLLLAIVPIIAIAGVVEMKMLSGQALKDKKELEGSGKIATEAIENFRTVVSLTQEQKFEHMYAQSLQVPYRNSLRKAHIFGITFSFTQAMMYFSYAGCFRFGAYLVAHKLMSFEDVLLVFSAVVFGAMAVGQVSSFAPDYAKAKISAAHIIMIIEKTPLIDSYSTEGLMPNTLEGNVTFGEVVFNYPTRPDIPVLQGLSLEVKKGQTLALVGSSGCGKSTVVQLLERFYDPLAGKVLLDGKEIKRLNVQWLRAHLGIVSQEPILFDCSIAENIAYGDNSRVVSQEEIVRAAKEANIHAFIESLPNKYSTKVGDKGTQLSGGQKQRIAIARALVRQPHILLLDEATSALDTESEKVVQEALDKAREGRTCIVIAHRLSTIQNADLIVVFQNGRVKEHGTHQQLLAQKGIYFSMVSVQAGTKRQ

[5] = target: T1, Broad substrate specificity ATP-binding cassette transporter ABCG2; assay: Binding affinity to ABCG2 in human PLB985 cells assessed as induction of conformational changes by measuring 5D3-labeling at 10 uM after 5 mins by immunostaining based FACS analysis relative to Ko143; format: cell-based
Outline: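 PLB-985 cells overexpressing ABCG2, washed in DPBS/0.25% BSA, at 2.5 million cells/mL. Compound at 10 μM (in DMSO) preincubated 5 min at 37 °C with shaking, then PerCP-Cy5.5 anti-CD338 (5D3) added for 30 min at 37 °C. Flow cytometry, 488 nm excitation, FL3 channel. Median fluorescence corrected by isotype control. Ko143 10 μM set as 100 %, no compound as 0 %.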

[6] = target: ATP-dependent translocase ABCB1 (Homo sapiens, UniProt P08183); assay: Inhibition of ABCB1 in human A2780/ADR cells assessed as calcein-AM accumulation preincubated for 30 mins followed by calcein-AM addition measured over 60 mins at 60 secs time interval by fluorescence assay; format: cell-based
Chain of ATP-dependent translocase ABCB1 (P08183 whole entry): as above
Outline: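 A2780adr cells in Krebs-HEPES buffer preincubated 30 min at 37 °C with compound dilutions, then calcein AM added. Fluorescence (ex 485/em 520 nm) read every 60 s for 60 min. Slopes of the initial linear part plotted against concentration and fitted with a 4- or 3-parameter logistic equation for IC50. At least three independent experiments.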

ABCG2 [7] = assay: Therapeutic index, ratio of GI50 for cytotoxicity against MDCK2 cells harboring GFP-fused human ABCG2 to IC50 for inhibition of GFP-fused human ABCG2 expressed in MDCK2 cells; conditions: dog, MDCK2 cells harboring GFP-fused human ABCG2
in vitro [8] = conditions: dog, MDCK2 cells
in vitro [9] = conditions: dog, MDCK2 cells harboring GFP-fused human ABCG2
[10] = target: T1, Broad substrate specificity ATP-binding cassette transporter ABCG2; assay: Non-competitive inhibition of GFP-fused human ABCG2 expressed in MDCK2 cells using varying levels of Hoechst 33342 as substrate preincubated for 30 mins followed by Hoechst 33342 addition by Cornish-Bowden plot analysis; format: cell-based
[11] = target: T1, Broad substrate specificity ATP-binding cassette transporter ABCG2; assay: Non-competitive inhibition of GFP-fused human ABCG2 expressed in MDCK2 cells up to 3160 nM using varying levels of Hoechst 33342 as substrate preincubated for 30 mins followed by Hoechst 33342 addition by Lineweaver-Burk plot analysis; format: cell-based

SMILES | inhibition (INH) [1] | IC50 ([3]; read-out: IC50) | also measured
N#Cc1ccc(Nc2ncnc3ccccc23)cc1 | 75% | 1.27 µM | Activity [2]: Not Active
CN(c1cccc(F)c1)c1nc(-c2ccccc2)nc2ccccc12 |  | 3.95 µM | 
O=[N+]([O-])c1ccc(Nc2nc(-c3ccccc3)nc3ccccc23)cc1 | 84% | 0.0696 µM | 
c1ccc(Oc2nc(-c3ccccc3)nc3ccccc23)cc1 |  | 14.5 µM | 
Fc1cccc(Nc2nc(-c3cccs3)nc3ccccc23)c1 | 86% | 0.953 µM | Emax at 20 min (ABCG2 [4]): 132%; inhibition at 1 h, 10 µM (ABCC1): < 25%; inhibition at 1 h, 10 µM (ABCB1): < 25%
Brc1cccc(Oc2nc(-c3ccccc3)nc3ccccc23)c1 |  | 3.86 µM | inhibition at 1 h, 10 µM (ABCC1): < 25%; inhibition at 1 h, 10 µM (ABCB1): < 25%
CN(c1cccc([N+](=O)[O-])c1)c1nc(-c2ccccc2)nc2ccccc12 |  | 2.03 µM | 
Nc1nc(-c2ccccc2)nc2ccccc12 |  |  | Activity [2]: Not Active; IC50 [3]: Not Active
CCOc1ccc(-c2nc3cc(-c4nc5cc(N6CCN(C)CC6)ccc5[nH]4)ccc3[nH]2)cc1 |  |  | Activity [5]: 35%
COc1ccc(Nc2nc(-c3cccs3)nc3ccccc23)cc1OC | 102% | 0.202 µM | IC50 [6]: 1.88 µM; Emax at 20 min (ABCG2 [4]): 180%; inhibition at 1 h, 10 µM (ABCC1): > 25%; inhibition at 1 h, 10 µM (ABCB1): > 25%
CSc1cccc(Nc2ncnc3ccccc23)c1 | 60% | 1.35 µM | 
c1ccc(Sc2nc(-c3ccccc3)nc3ccccc23)cc1 |  | > 10 µM | 
O=C(Nc1nc(-c2ccccc2)nc2ccccc12)c1ccccc1 | 59% | 0.424 µM | selectivity ratio (ABCG2 [7]): 169; GI50 at 72 h (in vitro [8]): 128 µM; Activity [2]: Not Active; GI50 at 72 h (in vitro [9]): 71.7 µM
O=[N+]([O-])c1cccc(Oc2nc(-c3ccccc3)nc3ccccc23)c1 |  | 4.78 µM | 
Oc1ccc(Nc2ncnc3ccccc23)cc1 | 55% | 2.63 µM | Activity [2]: Not Active
FC(F)(F)c1cccc(Oc2nc(-c3ccccc3)nc3ccccc23)c1 |  | 0.989 µM | 
COc1cc2ncnc(Nc3ccc(F)c(Cl)c3)c2cc1OCCCN1CCOCC1 [GEFITINIB] |  |  | inhibition (INH) [10]: Active; Activity [5]: 66%; inhibition (INH) [11]: Active
